Screening data (PubChem)
Mot1-301 SUMO = blocks SUMOylation pathway, rescuing yeast Mot1-301 growth | S. cerevisiae Mot1-301 growth rescue, ATP luminescence, 38.5C; percent above DMSO median, 100 means doubled | growth rescue, % at 18.8 µM | actives 1% (n = 320,000);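 active = every valid replicate shows activation above 250% relative to neutral control wells; inactive = the rest, any valid replicate at or below 250%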;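 also: OY570 slx delta 5 strain wells were the positive control but not used for scaling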
C2C12 statin = suppression of simvastatin myotoxicity; C2C12 myotubes + simvastatin, ATP luminescence, 48 h; scaled: DMSO 0, geranylgeraniol control 100; rescue of ATP level, % at 7.49 µM; actives 0.78% (n = 330,000); AID 602340;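 active = mean ATP rescue above about 67%, or every replicate alone reaching that limit, limit read from the data, passing the limit was not always enough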;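 also: myotubes were challenged with 10 µM simvastatin during compound exposure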
ASAP1 inh = ASAP1 ArfGAP inhibition. ASAP1-stimulated ARF1 GTP hydrolysis, GDP FP detection. inhibition, % at 16.5 µM. actives 0.19% (n = 360,000); in the data active = inhibition above about 25%;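 also: 0% = vehicle with enzyme and substrate and 100% = no enzyme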
APOBEC3G inh = inhibitors of human APOBEC3G DNA deaminase; Q9HC16; recombinant A3G, ssDNA deamination FAM/TAMRA fluorescence; actives 0.28% (n = 330,000); inhibition, % at 20 µM;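 active = inhibition of at least 40% at 20 µM, with no more than 30% in the related APOBEC3A deaminase screen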;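 also: plate controls were DMSO wells with A3G for no effect and wells lacking A3G enzyme for full effect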
ARFGAP1 inh = inhibitors of rat ARFGAP1; Arfgap1-stimulated ARF1 GTP hydrolysis, GDP FP detection; inhibition, % at 16.5 µM; actives 0.26% (n = 360,000); AID 651572;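 active = inhibition above a per-plate limit, mean inhibition of low control wells plus 3 SD, cut at about 25% in these data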;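 also: 0% = DMSO wells with enzyme and 100% = wells lacking Arfgap1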
Target sequence (Q62848 1-136 limits assumed): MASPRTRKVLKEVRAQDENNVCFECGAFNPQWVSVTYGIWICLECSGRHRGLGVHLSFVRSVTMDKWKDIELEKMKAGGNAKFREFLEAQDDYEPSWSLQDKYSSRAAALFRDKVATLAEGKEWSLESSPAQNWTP
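Assay system: Rat Arfgap1 GAP domain (His6, aa 1-136), purified enzyme | Buffer or medium: HEPES 25 mM pH 7.5, NaCl 150 mM, MgCl2, DTT | Schedule: GTP hydrolysis reaction 2 h at 25 °C | Signal: FP of antibody-bound GDP Alexa 633 tracer, ex 620/em 688 nm | Measure: Percent inhibition of Arfgap1-stimulated GTP hydrolysis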
APOBEC3A inh = inhibitors of human APOBEC3A DNA deaminase; recombinant A3A, FAM/TAMRA ssDNA deamination fluorescence; inhibition, % at 20 µM; AID 493011; actives 0.41% (n = 330,000); P31941;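 active = at least 40% inhibition at 20 µM here, with at most 30% in a related deaminase screen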;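 also: plate controls were A3A with DMSO for no effect and wells lacking A3A enzyme for full effect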
Target sequence (P31941 whole entry, looked up): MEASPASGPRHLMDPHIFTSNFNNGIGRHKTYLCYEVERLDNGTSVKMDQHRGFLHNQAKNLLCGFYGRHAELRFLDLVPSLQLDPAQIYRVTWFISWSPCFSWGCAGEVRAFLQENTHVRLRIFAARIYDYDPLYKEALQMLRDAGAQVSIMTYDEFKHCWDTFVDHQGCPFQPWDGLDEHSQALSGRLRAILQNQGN
APOBEC3A confirm = confirmation of human APOBEC3A DNA deaminase inhibitors | shares compounds with APOBEC3A inh | inhibition, % at 20 µM | recombinant A3A, ssDNA deaminase UDG fluorescence assay | actives 63% (n = 1,400) | AID 493151;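 active = inhibition reaching a set limit, 80% of the first screen's cutoff, at 20 µM in any replicate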;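 also: plate controls were DMSO wells with A3A for no effect and wells lacking A3A enzyme for full effect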
UDG ctr A3A = UDG inhibition in APOBEC3A counter-screen; 1,000 tested, under 10 active; inhibition, % at 20 µM; shares compounds with APOBEC3A inh; UDG counterscreen, FAM/TAMRA uracil oligo fluorescence; AID 504714; call rule not given here
* marks the source's active call; other numbers are inactive results. Sampled rows, rich in hits. Any-hit rate of the full collection: about 2.1%.

Screening CNC[C@@H]1Oc2c(NS(=O)(=O)c3ccc(OC)cc3)cccc2C(=O)N([C@H](C)CO)C[C@H]1C returned C2C12 statin 15.
`O=C(NCC[C@@H]1CC[C@@H](NS(=O)(=O)c2cccc(F)c2)[C@@H](CO)O1)C1CCC1` gave C2C12 statin 0.
For O=C(Cn1ccc([N+](=O)[O-])n1)N1CCc2ccccc21 the results were Mot1-301 SUMO -13, C2C12 statin -5, ASAP1 inh 4, APOBEC3G inh 1, ARFGAP1 inh 2 and APOBEC3A inh 5.
Clc1ccc(OCCCCN2CCCCC2)cc1 was read as Mot1-301 SUMO 37, C2C12 statin -6, APOBEC3G inh 4 and APOBEC3A inh 5.
O=C(Cc1ccccc1)Nn1c(-c2ccccc2)nc2ccccc2c1=O was read as Mot1-301 SUMO -6, ASAP1 inh -1, APOBEC3G inh 3, ARFGAP1 inh 1 and APOBEC3A inh 0.
For Cc1cccc(C(=O)Nc2ccc(S(=O)(=O)N3CCOCC3)cc2C)c1 the results were Mot1-301 SUMO 197, C2C12 statin -6, ASAP1 inh -8, APOBEC3G inh 13, ARFGAP1 inh -6, APOBEC3A inh 43*, APOBEC3A confirm 52* and UDG ctr A3A -1.
`CCOc1ccccc1OCCC(=O)OCC(=O)Nc1c(C)cc(C)cc1C` gave Mot1-301 SUMO -4, C2C12 statin 7, ASAP1 inh 11, APOBEC3G inh 10, ARFGAP1 inh 11, APOBEC3A inh 62* and APOBEC3A confirm 23.
Screening Cc1ccccc1NC(=O)c1cccc(N2C(=O)C3C4CCC(C4)C3C2=O)c1 (centres undefined) returned Mot1-301 SUMO 3, ASAP1 inh -1, APOBEC3G inh -4, ARFGAP1 inh 16 and APOBEC3A inh -2.
Screening COC(=O)C1=C(C)N(CC2CC2)C(=NCc2cccc(Cl)c2)N[C@H]1c1ccccc1 returned Mot1-301 SUMO -20, ASAP1 inh 10, APOBEC3G inh 8, ARFGAP1 inh 12, APOBEC3A inh 59* and APOBEC3A confirm 44*.
`CCN1C(=NCCOC)N[C@@H](c2cccc(F)c2)C(C(=O)OC)=C1C` gave Mot1-301 SUMO 17, APOBEC3G inh 16, APOBEC3A inh 59*, APOBEC3A confirm 71* and UDG ctr A3A -3.
For O=C(C[C@H]1CC[C@H]2[C@@H](COC[C@H](O)CN2C(=O)c2cnccn2)O1)NCc1ccccc1 the results were C2C12 statin 1.
CC[n+]1c(C)cc(C)n1-c1ccccc1 was read as Mot1-301 SUMO 5, ASAP1 inh -9, APOBEC3G inh 14, ARFGAP1 inh -6, APOBEC3A inh 93*, APOBEC3A confirm 75* and UDG ctr A3A 3.
Screening CCOc1ccc2c(c1)[N+](C)(C)C(C)(C)C=C2C returned Mot1-301 SUMO 295, ASAP1 inh 4, APOBEC3G inh 18, ARFGAP1 inh 5, APOBEC3A inh 78*, APOBEC3A confirm 70* and UDG ctr A3A -2.
`CCN(CC)c1cc(C)c2ccccc2n1` gave Mot1-301 SUMO 2, C2C12 statin -15, ASAP1 inh 14, APOBEC3G inh 16, ARFGAP1 inh 7, APOBEC3A inh 57* and APOBEC3A confirm 7.
`C[C@@H]1CN([C@@H](C)CO)C(=O)CCCn2cc(nn2)CO[C@@H]1CN(C)Cc1ccc(O)cc1` gave C2C12 statin -16.
